Bioassay records from PubChem BioAssay.
This is a sample that favours compounds with a hit; in the whole collection about 0.55% have one here.
TRPN1 ag = agonists of zebrafish TRPN1 channel; AID 1424; HEK293 zebrafish TRPN1-YFP, Fluo-8 calcium fluorescence; 100% = response to 87 µM carbachol; actives 0.18% (n = 220,000); activation, % at 3 µM;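 active = activation above its plate's cutoff, the mean activation of test wells on that plate plus 3 SD, cut at about 19% in these data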;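 note: 0% = DMSO alone and 100% = 87 µM carbachol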
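Material: zebrafish TRPN1-YFP in HEK293 cells. Doses: one dose of 3 µM, 0.3% DMSO. Incubation: dye 1 h 37 °C plus 30 min RT. Measured by: intracellular calcium fluorescence with Fluo-8.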
OXTR ag = agonists of human oxytocin receptor; CHO-OTR cells, Fluo-8 calcium fluorescence; normalized: DMSO 0%, oxytocin 100%; actives 0.32% (n = 320,000); activation, % at 3 µM; P30559;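 active = activation above the mean of all tested compounds plus 3 SD, cutoff set per screening run, cut at about 20% in these data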;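 note: peak over basal fluorescence ratio from a 100 s FLIPR kinetic read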
V1aR counter = activates human V1a receptor in oxytocin agonist counter-screen; CHO-V1R cells, Fluo-8 calcium fluorescence, agonist mode; 0% DMSO, 100% 3 nM vasopressin; activation, % at 3 µM; P37288; actives 0.25% (n = 320,000);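 active = activation above the mean activation of all tested compounds plus 3 SD, per screening run, cut at about 20% in these data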;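 note: signal is peak over basal fluorescence ratio across a 100 second FLIPR read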
Target sequence (P37288 whole entry, looked up): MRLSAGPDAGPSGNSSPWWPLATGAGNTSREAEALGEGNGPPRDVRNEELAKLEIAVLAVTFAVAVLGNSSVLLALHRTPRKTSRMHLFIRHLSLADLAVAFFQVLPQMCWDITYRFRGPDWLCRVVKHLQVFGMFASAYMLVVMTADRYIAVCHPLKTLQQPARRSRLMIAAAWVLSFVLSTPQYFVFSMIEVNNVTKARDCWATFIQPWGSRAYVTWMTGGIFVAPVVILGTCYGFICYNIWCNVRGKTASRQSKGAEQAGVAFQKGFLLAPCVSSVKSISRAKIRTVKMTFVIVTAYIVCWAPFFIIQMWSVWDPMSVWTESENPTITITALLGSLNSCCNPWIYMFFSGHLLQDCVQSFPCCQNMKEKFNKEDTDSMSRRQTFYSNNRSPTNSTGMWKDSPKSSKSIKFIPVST
TRPML3 agonist = agonists of human TRPML3 channel | HEK293 TRPML3-YFP, Fluo-8 calcium fluorescence; 100% = the carbachol control signal | activation, % at 3 µM | actives 0.29% (n = 220,000);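 active = activation above its plate's cutoff, the mean activation of the plate's test wells plus 3 SD, cut at about 12% in these data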;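 note: 0% = DMSO only wells and 100% = carbachol wells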
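system = HEK293 cells stably carrying human TRPML3-YFP | doses = one concentration, 3 µM nominal, 0.3% DMSO | timing = dye loading 1 h 37 °C then 30 min ambient, 125 s read | detection = Fluo-8 calcium dye fluorescence, ex 470-495, em 515-575 nm | benchmarks = high control carbachol 87 µM, low control DMSO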
OXTR potentiator = human OXTR potentiation. CHO-OTR cells, Fluo-8 calcium fluorescence, potentiator mode; 0% = oxytocin EC15, 100% = EC100. activation, % at 3 µM. actives 0.061% (n = 320,000). AID 2445;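 active = activation above that plate's cutoff, the mean activation of tested compounds plus 3 SD, cut at about 6.6% in these data, passing the limit was not always enough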;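 note: 100% uses oxytocin at 75 nM as the full agonist control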
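assay system = CHO-OTR cells, human receptor | schedule = compound 6 min at room temperature before oxytocin, 100 s read | detection = Fluo-8 intracellular calcium fluorescence, ex 470-495, em 515-575 nm | evaluation = normalized max/min fluorescence ratio, % activation | control set = EC15 oxytocin alone as 0%, 75 nM oxytocin (EC100) as 100%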
* hit, by the source's call; · = not tested or not shown.

SMILES	TRPN1 ag	OXTR ag	V1aR counter	TRPML3 agonist	OXTR potentiator
O=C(NC1CCCCCC1)C(=S)NCCc1ccccc1	0.8	-1.6	0.6	-0.6	-14.0
CCOc1ccc(NS(=O)(=O)c2ccc(C(=O)NCC(c3ccco3)N(C)C)cc2)cc1 (stereo unspecified)	·	26.1*	22.6*	·	-16.8
CC1C/C(=C/c2cccn2C)C(=O)/C(=C/c2cccn2C)C1 (stereo unspecified)	0.9	58.1*	78.5*	1.1	-22.9
COc1ccc(C(=O)/C=C/c2ccc(N(C)C)cc2)c(OC)c1	43.9*	135.2*	153.8*	20.0*	-23.2
COc1ccc(Cl)cc1N(CC(=O)N1CCCC1)S(=O)(=O)c1ccc(C)cc1	·	0.8	0.4	·	-5.5
CCCCNC(=S)Nc1ccc([N+](=O)[O-])cc1	21.5*	10.3	8.0	10.7	-15.7
CCC(C)(C(=O)NC1CCCC1)N(Cc1cccs1)C(=O)Cc1cccs1 (stereo unspecified)	-0.9	-1.6	-0.3	0.7	-12.1
Cc1ccc(OC(=O)CCC(=O)Nc2ccc(C(N)=O)cc2)cc1	·	0.4	0.8	·	4.9
COc1ccc(CC(=O)NC(=S)Nc2cccc(CO)c2)cc1	·	28.1*	27.2*	·	-20.4
COc1ccc(C2C=C(c3ccccc3)Nc3nc(CCCO)nn32)cc1 (stereo unspecified)	0.4	-0.9	-0.8	0.1	-15.3
CC1=NN2C(=N)/C(=C\c3cc(C)n(-c4ccccc4)c3C)C(=O)N=C2S1	0.8	0.0	0.5	0.5	-11.4
CCOc1cc(NC(=S)Nc2ccccc2)c(OCC)cc1NC(=O)c1ccccc1	-0.4	-1.6	-0.5	76.7*	-7.8
CC1C/C(=C/c2ccncc2)C(=O)/C(=C/c2ccncc2)C1 (stereo unspecified)	4.2	6.8	8.9	3.0	-6.9
CC1=CC(=O)C=C(C)C1=NOS(=O)(=O)c1ccccc1	4.2	·	·	6.7	·
CCCCNC(=S)NC(=O)c1ccc([N+](=O)[O-])cc1	-2.9	-2.6	-1.1	0.0	-9.2
O=S(=O)(c1ccc(Cl)c2ccccc12)N1CCCC1	-2.6	-2.0	-1.2	8.6	-1.0
Cc1ccc(C(=O)CN(CCC(=O)O)C(=O)c2ccncc2)cc1	·	-0.6	0.2	·	-8.6
COc1ccc(CNc2nc3ccccc3n2C)c(OC)c1	-0.2	3.5	3.6	0.5	0.6
Cc1ccc(/C=N/n2c(-c3cccs3)n[nH]c2=S)cc1	-2.4	-2.9	-1.3	-0.4	-12.7
CC(C)(C)CNC(=O)c1cccc2c1C(=O)c1ccc(N3CCCC3)cc1S2(=O)=O	·	8.3	11.0	·	-8.5
CN(C)CCN(C(=O)C1=COCCO1)c1nc2ccc(F)cc2s1	·	0.8	1.2	·	-2.4
NC(=O)c1ccc[n+]([C@H]2O[C@@H](COP(=O)([O-])OP(=O)(O)OC[C@H]3O[C@@H](n4cnc5c(N)ncnc54)[C@H](O)[C@@H]3O)[C@H](O)[C@@H]2O)c1	·	50.7*	69.3*	·	-22.4
Cc1ncoc1C(=O)N1CCCC(N2CCN(c3cccc(C(F)(F)F)c3)CC2)C1 (stereo unspecified)	·	0.4	0.5	·	-4.8
CCOC(=O)c1c(CSC(=N)N)n(-c2ccc(C)cc2)c2cc(Br)c(OC(C)=O)cc12	5.9	31.5*	21.6*	1.7	-23.4
CN(C)S(=O)(=O)N1C(=O)c2ccccc2C1=O	0.3	1.0	0.7	0.6	-3.8
SMILES	TRPN1 ag	OXTR ag	V1aR counter	TRPML3 agonist	OXTR potentiator
CCc1ccc(NC(=O)C2(c3ccccc3)CC2(Cl)Cl)cc1 (stereo unspecified)	13.6	25.4*	30.4*	5.5	-25.1
CN1CCC(N(C)S(=O)(=O)c2ccc(NC(=O)COc3ccc(Cl)cc3)cc2)CC1	·	24.6*	24.1*	·	-9.8
CN(C)c1ccc(/C=C/C(=O)c2ccc3c(c2)OCO3)cc1	·	75.1*	77.0*	·	-11.9
COc1ccc(/C(N)=N/OC(=O)CN(C)S(=O)(=O)c2ccc(C)cc2)cc1	-0.7	·	·	84.0*	·
Cc1ccc(NS(=O)(=O)c2ccc(C(=O)N3CCC3)cc2)cc1	·	4.2	5.8	·	-12.9
CCCn1c(=O)c(C(=O)NNC(=O)c2ccccc2Cl)c(O)c2ccccc21	·	40.1*	30.5*	·	-15.8
COC(=O)c1ccc(NC(=S)NC(=O)c2cc(-c3ccccc3)nc3ccccc23)cc1	-0.2	1.4	1.1	1.0	-8.3
COc1ccc(C2CC3(CC(C)(C)NC(SC)=N3)Oc3cc(O)cc(C)c32)cc1 (stereo unspecified)	0.9	39.3*	51.0*	1.2	-9.6
O=c1c(O)c(-c2cccs2)oc2ccc(Cl)cc12	48.8*	63.2*	91.8*	51.6*	-13.4
CC1=NN(C(=O)c2ccc(Cn3cc([N+](=O)[O-])cn3)cc2)C(O)(C(F)(F)F)C1 (stereo unspecified)	2.1	7.3	15.7	1.6	-9.0
O=C(c1ccc(OC2CCN(C/C=C/c3ccc(F)cc3)CC2)cc1)N1CCCC1	·	2.3	3.1	·	-5.6
Cc1onc(-c2ccccc2)c1C(=O)NNC(=O)c1ccccc1O	·	-0.5	-0.3	·	-4.0
O=C1c2ccccc2-c2onc3ccc(NCCCn4ccnc4)c1c23	-1.0	82.0*	44.8*	-0.6	-11.4
O=C(Nc1nnc(-c2ccccc2Cl)o1)c1nc2ccccc2s1	89.2*	50.4*	58.5*	95.1*	-9.7
CC(=O)OCC1O[C@@H](O[C@@H]2C[C@H]3C(C)(C)[C@H](OC(C)=O)CC[C@]3(C)[C@H]3CC[C@]45C[C@]4(CC[C@H]5[C@@H](C)C[C@@H](O)[C@H](O)C(C)(C)O)[C@@]32C)[C@H](O)[C@@H](O)[C@@H]1O (stereo partly specified)	1.2	68.9*	87.4*	-0.1	-17.9
CCOC(=O)/C(=C/C=C1\Sc2ccccc2N1CC)C(C)=O	51.1*	46.0*	49.3*	22.6*	-17.1
CCOC(=O)/C(=C/C=C1\Sc2cc(C)c(C)cc2N1CC)C(C)=O	31.1*	·	·	20.8*	·
CCCCCCCCCC[N+](C)(C)CC/C=C1/c2ccccc2Sc2ccc(Cl)cc21	·	31.3*	36.9*	·	-12.8
O=C(c1ccc([N+](=O)[O-])cc1)N(Cc1ccc(Br)cc1)N1C(=O)CCCC1=O	46.6*	2.0	1.3	95.3*	-7.2
O=C(CN1C(=O)COc2ccccc21)N(CCCN1CCOCC1)CC1CC=CCC1 (stereo unspecified)	-0.9	0.5	-0.1	-0.5	-4.5
Cc1c2cc(O)c(=O)cc-2oc2cc(O)c(O)cc12	1.3	67.9*	7.8	2.9	-13.6
O=C(c1ccccc1)c1ccc(C(=O)N2CCCC(C(F)(F)F)C2)cc1 (stereo unspecified)	·	-1.6	0.5	·	-14.8
CN(C)c1ccc(/C=C2\Oc3ccc(C#Cc4cccc(N)c4)cc3C2=O)cc1	·	41.4*	41.4*	·	-12.7
COc1ccc(CC(=O)NC(=S)Nc2cccc(C)c2)cc1	·	26.1*	26.5*	·	-20.1
CCOC(=O)c1cc(C(=O)NN)c(=O)[nH]c1C	2.4	0.9	-0.5	0.9	0.3
Nc1c(C(=O)NCc2ccccc2)nnn1Cc1ccccc1	-0.3	1.9	3.5	-0.3	-7.3
